Test results from ChEMBL document CHEMBL4376826 (J Med Chem, 2020).
≈ marks a conversion by molar mass, not a printed value.

Legend:
[1] = Drug level in beta-naphthoflavone/phenobarbital-induced rat liver S9 fraction treated with 100 ug/ml Ezutromid-1 assessed as compound formation in presence of NADPH measured after 4 hrs by UV-Vis spectroscopy; format: ADME, subcellular; conditions: s9, 4 h
[2] = Retention time in beta-naphthoflavone/phenobarbital-induced rat liver S9 fraction at 100 ug/ml in presence of NADPH by LC-MS/MS analysis; format: ADME, subcellular
[3] = Retention time in human plasma by LC-MS/MS analysis; format: ADME, cell-free
[4] = Lipophilicity, logD of the compound at pH 7.4; format: physicochemical; conditions: buffer
[5] = Kinetic aqueous solubility of the compound; format: physicochemical; conditions: buffer; read-out: Kinetic_solubility
[6] = Permeability at pH 7.4 by PAMPA; format: ADME; conditions: read-out: permeability
[7] = Protein binding in mouse plasma assessed as bound fraction; format: ADME, cell-free; conditions: read-out: PPB (converted)
Outline: (§1)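 Binding measured in 100% plasma; reported as fraction bound.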

[8] = Protein binding in human plasma assessed as bound fraction; format: ADME, cell-free; conditions: read-out: PPB (converted); outline: as §1
[9] = Half life in mouse liver S9 fraction; format: ADME, subcellular
Outline: (§2)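 Metabolic stability of the dihydrodiols measured in vitro with mouse and human liver S9 fractions and with mouse and human hepatocytes; half-life from substrate depletion.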

[10] = Half life in mouse hepatocytes; format: ADME, cell-based, Hepatocyte; outline: as §2
[11] = target: UDP-glucuronosyltransferase 1A4 (Homo sapiens, UniProt P22310); experiment: Drug metabolism assessed as human UGT1A4-mediated metabolism by measuring intrinsic clearance; format: ADME; conditions: recombinant enzyme
Sequence of UDP-glucuronosyltransferase 1A4 (P22310 whole entry): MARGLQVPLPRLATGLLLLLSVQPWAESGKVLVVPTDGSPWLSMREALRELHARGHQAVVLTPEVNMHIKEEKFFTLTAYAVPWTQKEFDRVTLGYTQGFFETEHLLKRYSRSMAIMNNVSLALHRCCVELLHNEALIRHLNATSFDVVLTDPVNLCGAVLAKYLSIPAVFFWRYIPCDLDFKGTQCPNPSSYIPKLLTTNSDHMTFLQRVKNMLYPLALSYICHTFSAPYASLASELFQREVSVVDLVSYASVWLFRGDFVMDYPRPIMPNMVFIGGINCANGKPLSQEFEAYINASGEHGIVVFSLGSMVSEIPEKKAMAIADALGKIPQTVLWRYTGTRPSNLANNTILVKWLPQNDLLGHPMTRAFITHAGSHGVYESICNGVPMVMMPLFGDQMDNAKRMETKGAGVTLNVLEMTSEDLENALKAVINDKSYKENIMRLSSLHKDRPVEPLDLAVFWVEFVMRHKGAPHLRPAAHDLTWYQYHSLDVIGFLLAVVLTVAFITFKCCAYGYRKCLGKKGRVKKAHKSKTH

[12] = Half life in human liver S9 fraction; format: ADME, subcellular; outline: as §2
[13] = Half life in human hepatocytes; format: ADME, cell-based, Hepatocyte; outline: as §2
[14] = Intrinsic clearance in mouse liver S9 fraction; format: ADME, subcellular; conditions: read-out: CLH
[15] = Intrinsic clearance in mouse hepatocytes; format: ADME, cell-based, Hepatocyte
[16] = Intrinsic clearance in human liver S9 fraction; format: ADME, subcellular; conditions: read-out: CLH
[17] = Intrinsic clearance in human hepatocytes; format: ADME, cell-based, Hepatocyte
[18] = system: UDP-glucuronosyltransferases (UGTs); experiment: Drug metabolism assessed as human UGT-mediated metabolism by measuring intrinsic clearance; format: ADME, protein assay
[19] = target: UGT1A9 (Homo sapiens, UniProt O60656); experiment: Inhibition of human UGT1A9 assessed as residual enzyme activity at 10 uM relative to control; format: ADME; conditions: read-out: Activity
Sequence of UGT1A9 (O60656 whole entry): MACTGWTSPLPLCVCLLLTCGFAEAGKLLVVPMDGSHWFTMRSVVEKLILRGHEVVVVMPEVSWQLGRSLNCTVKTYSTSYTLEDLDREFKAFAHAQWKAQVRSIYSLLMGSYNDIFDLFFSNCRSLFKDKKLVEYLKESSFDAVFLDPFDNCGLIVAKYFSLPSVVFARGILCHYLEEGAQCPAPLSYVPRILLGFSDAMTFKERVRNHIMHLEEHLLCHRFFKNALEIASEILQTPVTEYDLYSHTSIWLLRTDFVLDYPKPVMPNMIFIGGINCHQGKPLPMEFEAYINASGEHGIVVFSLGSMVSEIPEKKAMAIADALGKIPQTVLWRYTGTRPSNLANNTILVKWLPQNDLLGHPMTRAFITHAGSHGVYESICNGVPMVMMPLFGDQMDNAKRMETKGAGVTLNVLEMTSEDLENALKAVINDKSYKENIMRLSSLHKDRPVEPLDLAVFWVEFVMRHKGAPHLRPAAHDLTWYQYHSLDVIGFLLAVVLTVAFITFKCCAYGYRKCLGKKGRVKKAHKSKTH

[20] = target: UGT1A3 (Homo sapiens, UniProt P35503); experiment: Inhibition of human UGT1A3 assessed as residual enzyme activity at 10 uM relative to control; format: ADME; conditions: read-out: Activity
Sequence of UGT1A3 (P35503 whole entry): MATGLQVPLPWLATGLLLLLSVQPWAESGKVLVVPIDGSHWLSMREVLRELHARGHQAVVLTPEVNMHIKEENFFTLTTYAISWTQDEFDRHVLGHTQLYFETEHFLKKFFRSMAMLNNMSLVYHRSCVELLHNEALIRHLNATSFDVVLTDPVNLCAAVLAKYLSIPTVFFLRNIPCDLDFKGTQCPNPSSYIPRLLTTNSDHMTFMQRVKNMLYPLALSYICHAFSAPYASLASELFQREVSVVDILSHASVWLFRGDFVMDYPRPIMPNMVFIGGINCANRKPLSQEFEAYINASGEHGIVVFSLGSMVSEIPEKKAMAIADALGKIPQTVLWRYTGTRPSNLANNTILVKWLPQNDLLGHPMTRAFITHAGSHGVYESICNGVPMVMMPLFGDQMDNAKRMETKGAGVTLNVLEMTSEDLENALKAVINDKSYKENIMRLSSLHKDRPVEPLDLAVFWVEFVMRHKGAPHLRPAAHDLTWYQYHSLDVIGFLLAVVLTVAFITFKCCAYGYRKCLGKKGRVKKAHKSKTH

[21] = target: UGT1A4 (Homo sapiens, UniProt P22310); experiment: Inhibition of human UGT1A4 assessed as residual enzyme activity at 10 uM relative to control; format: ADME; conditions: read-out: Activity
Sequence of UGT1A4 (P22310 whole entry): as the sequence (P22310 whole entry) above

[22] = target: Broad substrate specificity ATP-binding cassette transporter ABCG2 (Homo sapiens, UniProt Q9UNQ0); experiment: Inhibition of BCRP (unknown origin); format: ADME
Sequence of Broad substrate specificity ATP-binding cassette transporter ABCG2 (Q9UNQ0 whole entry): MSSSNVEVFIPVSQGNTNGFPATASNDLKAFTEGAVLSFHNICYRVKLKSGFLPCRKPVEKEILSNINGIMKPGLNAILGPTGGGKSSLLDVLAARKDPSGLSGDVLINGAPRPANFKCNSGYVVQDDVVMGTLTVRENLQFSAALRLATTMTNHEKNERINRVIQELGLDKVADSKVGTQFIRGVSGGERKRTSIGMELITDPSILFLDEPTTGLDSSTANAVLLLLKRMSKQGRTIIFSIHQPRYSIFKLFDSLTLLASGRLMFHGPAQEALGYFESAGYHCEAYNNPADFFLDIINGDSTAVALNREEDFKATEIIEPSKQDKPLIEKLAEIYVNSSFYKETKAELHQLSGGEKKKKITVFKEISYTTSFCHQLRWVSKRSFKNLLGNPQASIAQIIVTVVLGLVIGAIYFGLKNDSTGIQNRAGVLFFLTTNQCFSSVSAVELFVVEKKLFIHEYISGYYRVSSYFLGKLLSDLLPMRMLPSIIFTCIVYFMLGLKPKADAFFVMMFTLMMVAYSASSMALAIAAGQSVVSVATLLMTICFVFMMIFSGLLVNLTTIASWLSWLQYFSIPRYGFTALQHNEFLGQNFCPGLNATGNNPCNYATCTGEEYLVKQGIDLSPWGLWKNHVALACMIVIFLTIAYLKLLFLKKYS

[23] = target: Solute carrier organic anion transporter family member 1B1 (Homo sapiens, UniProt Q9Y6L6); experiment: Inhibition of OATP1B1 (unknown origin); format: ADME
Sequence of Solute carrier organic anion transporter family member 1B1 (Q9Y6L6 whole entry): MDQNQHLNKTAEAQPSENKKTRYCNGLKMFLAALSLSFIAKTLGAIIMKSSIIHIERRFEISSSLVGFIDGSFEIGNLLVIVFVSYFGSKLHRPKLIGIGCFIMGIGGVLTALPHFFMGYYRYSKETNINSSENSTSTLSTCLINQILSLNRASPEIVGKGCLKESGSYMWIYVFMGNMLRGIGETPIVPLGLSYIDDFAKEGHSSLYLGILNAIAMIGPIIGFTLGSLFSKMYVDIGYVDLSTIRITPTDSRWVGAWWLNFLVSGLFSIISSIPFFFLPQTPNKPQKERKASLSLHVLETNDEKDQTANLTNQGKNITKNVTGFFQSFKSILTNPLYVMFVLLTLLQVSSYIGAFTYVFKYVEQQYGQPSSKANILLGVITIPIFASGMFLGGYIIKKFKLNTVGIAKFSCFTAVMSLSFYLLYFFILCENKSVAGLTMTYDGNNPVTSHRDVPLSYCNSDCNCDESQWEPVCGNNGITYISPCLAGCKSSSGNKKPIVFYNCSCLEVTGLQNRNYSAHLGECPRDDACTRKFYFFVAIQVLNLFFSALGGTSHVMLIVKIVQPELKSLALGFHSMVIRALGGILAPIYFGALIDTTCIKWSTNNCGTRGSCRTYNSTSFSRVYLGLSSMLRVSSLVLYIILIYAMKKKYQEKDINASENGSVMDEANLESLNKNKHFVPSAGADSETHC

[24] = target: Solute carrier organic anion transporter family member 1B3 (Homo sapiens, UniProt Q9NPD5); experiment: Inhibition of OATP1B3 (unknown origin); format: ADME
Sequence of Solute carrier organic anion transporter family member 1B3 (Q9NPD5 whole entry): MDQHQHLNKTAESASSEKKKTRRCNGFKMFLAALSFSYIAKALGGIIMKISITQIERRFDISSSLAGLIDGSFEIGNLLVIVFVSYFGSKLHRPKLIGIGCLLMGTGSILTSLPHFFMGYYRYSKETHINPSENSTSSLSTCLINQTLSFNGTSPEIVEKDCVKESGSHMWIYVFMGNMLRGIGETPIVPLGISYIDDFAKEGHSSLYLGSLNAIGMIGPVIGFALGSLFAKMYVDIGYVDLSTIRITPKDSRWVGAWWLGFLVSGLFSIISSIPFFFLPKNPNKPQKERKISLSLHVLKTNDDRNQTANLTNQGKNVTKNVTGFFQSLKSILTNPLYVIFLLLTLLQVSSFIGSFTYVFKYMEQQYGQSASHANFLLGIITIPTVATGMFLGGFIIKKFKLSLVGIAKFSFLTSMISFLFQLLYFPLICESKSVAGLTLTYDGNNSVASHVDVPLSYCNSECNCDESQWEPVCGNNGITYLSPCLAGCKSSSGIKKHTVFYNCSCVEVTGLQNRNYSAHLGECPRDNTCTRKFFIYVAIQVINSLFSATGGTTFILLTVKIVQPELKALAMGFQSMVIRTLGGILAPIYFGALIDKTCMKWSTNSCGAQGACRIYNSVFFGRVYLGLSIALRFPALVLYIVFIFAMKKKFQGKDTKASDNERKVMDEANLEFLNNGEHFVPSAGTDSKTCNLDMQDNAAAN

[25] = target: T1, Amine oxidase [flavin-containing] B (Homo sapiens, UniProt P27338); experiment: Inhibition of monoamino oxidase B (unknown origin) at 10 uM
T1 sequence (P27338 whole entry): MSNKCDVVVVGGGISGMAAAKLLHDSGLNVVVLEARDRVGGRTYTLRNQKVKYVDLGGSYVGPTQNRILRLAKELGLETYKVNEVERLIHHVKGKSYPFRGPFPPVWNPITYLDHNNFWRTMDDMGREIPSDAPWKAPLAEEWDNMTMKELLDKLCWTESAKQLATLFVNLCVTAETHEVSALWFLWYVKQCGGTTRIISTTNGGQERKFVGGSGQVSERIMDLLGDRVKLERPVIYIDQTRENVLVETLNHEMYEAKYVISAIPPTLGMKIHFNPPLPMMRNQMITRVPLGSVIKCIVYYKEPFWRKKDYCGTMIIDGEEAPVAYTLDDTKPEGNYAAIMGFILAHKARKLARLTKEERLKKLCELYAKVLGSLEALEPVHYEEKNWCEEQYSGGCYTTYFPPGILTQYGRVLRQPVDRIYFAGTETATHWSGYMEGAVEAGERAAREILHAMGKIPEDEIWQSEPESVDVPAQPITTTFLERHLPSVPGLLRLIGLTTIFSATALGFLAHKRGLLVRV

[26] = Inhibition of adenosine transporter (unknown origin) at 10 uM; format: ADME; conditions: human

Drug uptake [1]: Metabolite_Detected
Retention_time [2]: 9 min
Retention_time [3]: 8.9 min
logD [4]: 1.95
solubility kinetic [5]: 210 µM (≈ 78 µg/mL)
Papp [6]: 34.4 ×10⁻⁶ cm/s
fraction unbound [7]: 0.077
fraction unbound [8]: 0.128
half-life [9]: 1.87 h
half-life [10]: 2.38 h
CL [11]: < 2.9 µL/min/pmol
half-life [12]: > 2.3 h
half-life [13]: 2.37 h
microsomal CLint [14]: 13 µL/min/mg
CLH [15]: 5 µL/min/mg
microsomal CLint [16]: < 10 µL/min/mg
CLH [17]: 5 µL/min/mg
CL [18]: < 5.8 µL/min/pmol
activity at 10 µM [19]: 45%
activity at 10 µM [20]: 79%
activity at 10 µM [21]: 84%
inhibition (INH) [22]: Active
inhibition (INH) [23]: Active
inhibition (INH) [24]: Active
inhibition (INH) [25]: Not Active
inhibition (INH) [26]: Not Active
SMILES: CCS(=O)(=O)c1ccc2oc(-c3ccc4c(c3)[C@@H](O)[C@H](O)C=C4)nc2c1
